These results are taken from ChEMBL document CHEMBL4706625, “Synthesis of Guaianolide Analogues with a Tunable α-Methylene-γ-lactam Electrophile and Correlating Bioactivity with Thiol Reactivity” (J Med Chem, 2020).

Active and inactive are the calls of the source. The calls are words filed in the database; no cut-off is given here.

Data set [1] is described as follows: Thiol-reactivity using 13C-labeled La antigen containing reactive cysteine C245 at 400 uM at 37 degreeC for 90 mins in absence of DTT by 2D 1H-13C HMQC ALARM NMR spectroscopy. The format is ADME. The conditions noted are these: 1.5 h. The method, boiled down:
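ALARM NMR: compound (400 μM final) was incubated with 13C-methyl-labeled La antigen (50 μM final) at 37 °C for 90 min, without and with 20 mM DTT. Reactivity was scored from 13C-methyl chemical shift changes and attenuation of diagnostic peaks in 1H-13C HMQC spectra without DTT.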

Data set [2] can be described thus: Thiol-reactivity using La antigen containing reactive cysteine C245 at 0.5 mM incubated for 1 hr by MS analysis based ALARM MSPS analysis. The conditions noted are these: 500 µM.
A short description of data set [3]: Toxicity in African green monkey Vero cells assessed as reduction in cell viability incubated for 48 hrs by Alamar blue assay. It is filed as cell-based, Chlorocebus sabaeus.
In data set [4] the test system is A549. Briefly: Inhibition of TNFalpha-induced canonical NF-kappaB signaling (unknown origin) expressed in human A549 cells at 20 uM […] by NF-kappaB-driven luciferase reporter gene assay. It is filed as cell-based. The conditions noted are these: time 500.0 min.
Data set [5] has as its system HEK293. The experiment in a line: Inhibition of TNFalpha-induced canonical NF-kappaB signaling (unknown origin) expressed in HEK293 cells assessed as residual NF-kappaB activity at 7.5 uM pre-incubated for 30 mins followed by TNFalpha stimulation for 8 hrs by NF-kappaB-driven SEAP assay. To be noted: Homo sapiens, time 510.0 min.
In data set [6] the test system is A549. Briefly: Inhibition of TNFalpha-induced canonical NF-kappaB signaling (unknown origin) expressed in human A549 cells assessed as residual NF-kappaB activity at 10 uM […] by NF-kappaB-driven luciferase reporter gene assay. The conditions noted are these: time 500.0 min. The format is cell-based.
The subject of data set [7] is HEK293. Briefly: Inhibition of TNFalpha-induced canonical NF-kappaB signaling (unknown origin) expressed in HEK293 cells assessed as residual NF-kappaB activity at 7.5 uM pre-incubated for 30 mins followed by TNFalpha stimulation for 8 hrs by NF-kappaB-driven SEAP assay. It is filed as cell-based. To be noted: Homo sapiens, time 510.0 min. The method, boiled down: (§1)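 HEK293 cells stably carrying an NF-κB-driven SEAP reporter were grown in DMEM with 10% FBS, penicillin/streptomycin and 0.5 mg/mL G418 at 37 °C, 5% CO2. They were seeded at 5,000 cells/well 24 h ahead. Compounds (1–7.5 μM, 0.5% DMSO final) were added for 30 min, then TNF-α at 22.5 ng/mL final for 8 h. Secreted SEAP in the medium was quantified chemiluminescently, relative to the induced control set as 100%.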

Data set [8] relates to A549. The experiment in a line: Inhibition of TNFalpha-induced canonical NF-kappaB signaling (unknown origin) expressed in human A549 cells assessed as residual NF-kappaB activity at 20 uM […] followed by TNFalpha stimulation for 8 hrs by NF-kappaB-driven luciferase reporter gene assay. It is filed as cell-based. The conditions noted are these: time 500.0 min.
Data set [9] deals with HEK293. The experiment in a line: Inhibition of TNFalpha-induced canonical NF-kappaB signaling (unknown origin) expressed in HEK293 cells at 7.5 uM pre-incubated for 30 mins followed by TNFalpha stimulation for 8 hrs by NF-kappaB-driven SEAP assay. The format is cell-based. The conditions noted are these: Homo sapiens, time 510.0 min. Put shortly:
as §1

The subject of data set [10] is A549. The experiment in a line: Inhibition of TNFalpha-induced canonical NF-kappaB signaling (unknown origin) expressed in human A549 cells at 10 uM […] by NF-kappaB-driven luciferase reporter gene assay. It is filed as cell-based. To be noted: time 500.0 min.

Take `CCN(CC)c1ccc2c(C)c(-c3ccc(N4C(=O)C=CC4=O)cc3)c(=O)oc2c1`: the outcome in [1] and in [2] was Active.

Take `C=C1C(=O)N[C@@H]2C3=CC(=O)CC3=C(C)CC[C@@H]12`: the IC50 at 48 h in data set [3] was above 200 µM. Also, the inhibition entry with A549 [4] and in the data set on HEK293 [5] was “inactive” in each case.

Consider `C=C1C(=O)O[C@H]2C3=C(c4ccccc4)C(=O)CC3=C(C)CC[C@H]12`, for which the result in data set [1] and in data set [2] was Active.

Regarding `C=C1C(=O)N[C@@H]2C3=C(c4ccccc4)C(=O)CC3=C(C)CC[C@@H]12`, in the data set with A549 [4], the inhibition entry is “inactive”.

For `C=C1C(=O)O[C@@H]2[C@H]3O[C@]3(C)CC/C=C(\C)CC[C@@H]12`, the Activity stood at 53% in the data set on A549 [6] and 20% with HEK293 [7].

`C=C1C(=O)N(c2ccc(C(F)(F)F)cc2)[C@@H]2C3=C(c4ccccc4)C(=O)CC3=C(C)CC[C@@H]12` (relative stereo): the Activity was 21% in the data set with A549 [8]; “Not Active” in data set [1]; “Not Active” in data set [2]; 62% in the data set on A549 [6]; 44% with HEK293 [7].

Regarding `C=C1C(=O)N(C(C)=O)[C@@H]2C3=CC(=O)CC3=C(C)CC[C@@H]12` (relative stereo), the Activity was found to be 28% with A549 [8], 59% with A549 [6] and 19% in the data set on HEK293 [7].

For `C=C1C(=O)N(C)[C@@H]2C3=C(c4ccccc4)C(=O)CC3=C(C)CC[C@@H]12` (relative stereo), in the data set with A549 [4], the inhibition entry is “inactive”.

On to `C=C1C(=O)N(S(=O)(=O)c2ccc(C)cc2)[C@@H]2C3=C(c4ccccc4)C(=O)CC3=C(C)CC[C@@H]12` (relative stereo), for which the inhibition in the data set on HEK293 [9] and in the data set with A549 [10] was 100% each time.

As to `C=C1C(=O)N(c2ccc(OC)cc2)[C@@H]2C3=C(c4ccccc4)C(=O)CC3=C(C)CC[C@@H]12` (relative stereo), the inhibition entry in the data set on A549 [4] and with HEK293 [5] was “inactive” each time.

Turning to `C=C1C(=O)N(c2ccccc2)[C@@H]2C3=C(c4ccccc4)C(=O)CC3=C(C)CC[C@@H]12` (relative stereo), the inhibition result in the data set with A549 [4] and with HEK293 [5] was “inactive” throughout.

`OC(Cn1cncn1)(Cn1cncn1)c1ccc(F)cc1F` [FLUCONAZOLE]: the Activity result in [1] and in [2] was “Not Active” each time.
